Results reported in ChEMBL document CHEMBL3091449, “Synthesis and antimicrobial profile of N-substituted imidazolium oximes and their monoquaternary salts against multidrug resistant bacteria” (2013).

Key:
Type in all cases: functional
Enterococcus faecalis [1] = assay: Antibacterial activity against Enterococcus faecalis ATCC 29212 after 18 to 24 hrs by two-fold broth microdilution assay
Method in brief: (§1)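 CLSI two-fold broth microdilution was used. Compounds were dissolved in DMSO, brought to 10 mg/mL in medium, then serially diluted in Mueller Hinton broth over 400–0.09 µg/mL. Overnight MHB cultures were diluted to 10^6 CFU/mL, and 10 µL was added per well. Plates were incubated 18–24 h at 37 °C, then 0.2 mg/mL INT was added for 30 min at 37 °C. MIC was the lowest concentration with no visible growth or pink colour, triplicate.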

Clostridium perfringens [2] = assay: Antibacterial activity against Clostridium perfringens FNSST 4999 after 18 to 24 hrs by two-fold broth microdilution assay
Method in brief: (§2)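 CLSI two-fold broth microdilution. Compounds dissolved in DMSO, 10 mg/mL stock, serially diluted to 400–0.09 µg/mL in Mueller Hinton broth. Wells inoculated with 10^6 CFU/mL bacteria and incubated 18–24 h at 37 °C. 0.2 mg/mL INT added for 30 min. MIC taken as the lowest concentration with no visible growth or pink colour. Triplicate.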

Staphylococcus aureus [3] = assay: Antibacterial activity against Staphylococcus aureus ATCC 25923 assessed as diameter of zone of inhibition at 250 ug/disc after 24 hrs by disc diffusion method; settings: ATCC 25923, 24 h, read-out: DIZ
Method in brief: (§3)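 Bacteria were grown overnight at 37 °C in TSB to about 10^6 cfu/mL, and 100 µL was spread on Mueller Hinton agar. Sterile 6 mm discs were each loaded with 25 µL of a 10 mg/mL stock in 96% ethanol, giving 250 µg/disc. Ethanol served as the negative control. Plates were incubated 24 h at 37 °C. Inhibition zone diameter was measured including the disc, in triplicate, as mean ± SE.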

Klebsiella pneumoniae [4] = assay: Ratio of gentamicin MIC to compound MIC for Klebsiella pneumoniae FNSST 011
Enterobacter cloacae [5] = assay: Antibacterial activity against TEM-1/CTX-M-15 expressing Enterobacter cloacae isolate 62 after 18 to 24 hrs by two-fold broth microdilution assay
Aeromonas hydrophila [6] = assay: Antibacterial activity against Aeromonas hydrophila FNSST 014 assessed as diameter of zone of inhibition at 250 ug/disc after 24 hrs by disc diffusion method; settings: FNSST 014, 24 h, read-out: DIZ; method in brief: as §3
Klebsiella pneumoniae [7] = assay: Antibacterial activity against TEM-1/SHV-12 expressing Klebsiella pneumoniae isolate 303 after 18 to 24 hrs by two-fold broth microdilution assay; method in brief: as §1
Escherichia coli [8] = assay: Antibacterial activity against […] expressing Escherichia coli isolate 4024 after 18 to 24 hrs by two-fold broth microdilution assay; method in brief: as §2
Talaromyces funiculosus = assay: Antifungal activity against Penicillium funiculosum FNSST 3724 assessed as diameter of zone of inhibition at 250 ug/disc after 72 hrs by disc diffusion method; settings: FNSST 3724, 72 h, read-out: DIZ
Method in brief: (§4)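 Fungi were grown overnight at 30 °C in Sabouraud dextrose broth to 10^4 cfu/mL, and 100 µL was spread on Sabouraud dextrose agar. 6 mm discs carried 250 µg (25 µL of a 10 mg/mL stock in 96% ethanol), with ethanol as the negative control. Incubation was at 30 °C for 48 h (yeast) or 72 h (molds). Zone diameter was read including the disc, in triplicate, mean ± SE.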

Enterobacter cloacae [9] = assay: Antibacterial activity against CTX-15 expressing Enterobacter cloacae isolate 51 after 18 to 24 hrs by two-fold broth microdilution assay
Pseudomonas aeruginosa [10] = assay: Antibacterial activity against Pseudomonas aeruginosa FNSST 982 assessed as diameter of zone of inhibition at 250 ug/disc after 24 hrs by disc diffusion method; settings: FNSST 982, 24 h, read-out: DIZ; method in brief: as §3
Klebsiella pneumoniae [11] = assay: Antibacterial activity against Klebsiella pneumoniae FNSST 011 assessed as diameter of zone of inhibition at 250 ug/disc after 24 hrs by disc diffusion method; settings: FNSST 011, 24 h, read-out: DIZ; method in brief: as §3
Escherichia coli [12] = assay: Antibacterial activity against TEM-1/SHV-12 expressing Escherichia coli isolate 237 after 18 to 24 hrs by two-fold broth microdilution assay; method in brief: as §2
Clostridium perfringens [13] = assay: Antibacterial activity against Clostridium perfringens FNSST 4999 assessed as diameter of zone of inhibition at 250 ug/disc after 24 hrs by disc diffusion method; settings: FNSST 4999, 24 h, read-out: DIZ
Method in brief: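 Disc diffusion per CLSI: 100 µL of 10^6 cfu/mL bacterial suspension spread on Mueller Hinton agar. 6 mm discs loaded with 25 µL of 10 mg/mL compound stock in 96% ethanol (250 µg/disc); ethanol as negative control. Incubated 24 h at 37 °C. Inhibition zone diameter measured in mm including the disc, triplicate, reported as mean ± SE.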

Aeromonas hydrophila [14] = assay: Antibacterial activity against TEM-1/SHV-12 expressing Aeromonas hydrophila isolate 268 after 18 to 24 hrs by two-fold broth microdilution assay; method in brief: as §1
Aeromonas caviae [15] = assay: Antibacterial activity against […] expressing Aeromonas caviae isolate 258 after 18 to 24 hrs by two-fold broth microdilution assay; method in brief: as §1
Staphylococcus aureus [16] = assay: Antibacterial activity against Staphylococcus aureus ATCC 25923 after 18 to 24 hrs by two-fold broth microdilution assay; method in brief: as §1
Enterobacter cloacae [17] = assay: Antibacterial activity against TEM-1/SHV-12 expressing Enterobacter cloacae isolate 306 after 18 to 24 hrs by two-fold broth microdilution assay
Acinetobacter baumannii [18] = assay: Ratio of meropenem MIC to compound MIC for Acinetobacter baumannii isolate 170
Acinetobacter baumannii [19] = assay: Ratio of imipenem MIC to compound MIC for Acinetobacter baumannii isolate 170
Escherichia coli [20] = assay: Antibacterial activity against Escherichia coli FNSST 982 assessed as diameter of zone of inhibition at 250 ug/disc after 24 hrs by disc diffusion method; settings: FNSST 982, 24 h, read-out: DIZ; method in brief: as §3
Aspergillus fumigatus = assay: Antifungal activity against Aspergillus fumigatus FNSST 3833 assessed as diameter of zone of inhibition at 250 ug/disc after 72 hrs by disc diffusion method; settings: FNSST 3833, 72 h, read-out: DIZ; method in brief: as §4
Pseudomonas aeruginosa [21] = assay: Ratio of gentamicin MIC to compound MIC for Pseudomonas aeruginosa FNSST 982
Escherichia coli [22] = assay: Ratio of gentamicin MIC to compound MIC for Escherichia coli FNSST 982
Kluyvera intermedia = assay: Antibacterial activity against TEM-1/SHV-12/[…] expressing Enterobacter intermedius isolate 243 after 18 to 24 hrs by two-fold broth microdilution assay; method in brief: as §1
Pseudomonas aeruginosa [23] = assay: Ratio of meropenem MIC to compound MIC for Pseudomonas aeruginosa isolate 197
Escherichia coli [24] = assay: Antibacterial activity against Escherichia coli FNSST 982 after 18 to 24 hrs by two-fold broth microdilution assay; method in brief: as §1
Acinetobacter baumannii [25] = assay: Antibacterial activity against SIM-1 expressing Acinetobacter baumannii isolate 170 after 18 to 24 hrs by two-fold broth microdilution assay; method in brief: as §2
Escherichia coli [26] = assay: Antibacterial activity against […] expressing Escherichia coli isolate 235 after 18 to 24 hrs by two-fold broth microdilution assay; method in brief: as §2
Aeromonas hydrophila [27] = assay: Ratio of gentamicin MIC to compound MIC for Aeromonas hydrophila FNSST 014
Aeromonas hydrophila [28] = assay: Antibacterial activity against Aeromonas hydrophila FNSST 014 after 18 to 24 hrs by two-fold broth microdilution assay; method in brief: as §1
Bacillus cereus [29] = assay: Antibacterial activity against Bacillus cereus ATCC 11778 after 18 to 24 hrs by two-fold broth microdilution assay; method in brief: as §1
Aeromonas caviae [30] = assay: Antibacterial activity against TEM-1/CTX-M-15 expressing Aeromonas caviae isolate 260 after 18 to 24 hrs by two-fold broth microdilution assay; method in brief: as §1
Enterococcus faecalis [31] = assay: Antibacterial activity against Enterococcus faecalis ATCC 29212 assessed as diameter of zone of inhibition at 250 ug/disc after 24 hrs by disc diffusion method; settings: ATCC 29212, 24 h, read-out: DIZ; method in brief: as §3
Candida albicans = assay: Antifungal activity against Candida albicans ATCC 10231 assessed as diameter of zone of inhibition at 250 ug/disc after 48 hrs by disc diffusion method; settings: ATCC 10231, 48 h, read-out: DIZ; method in brief: as §4
Pseudomonas aeruginosa [32] = assay: Ratio of imipenem MIC to compound MIC for Pseudomonas aeruginosa isolate 197
Pseudomonas aeruginosa [33] = assay: Antibacterial activity against Pseudomonas aeruginosa FNSST 982 after 18 to 24 hrs by two-fold broth microdilution assay; method in brief: as §1
[34] = tested on: Stenotrophomonas maltophilia; assay: Antibacterial activity against […] expressing Stenotrophomonas maltophilia isolate 125 after 18 to 24 hrs by two-fold broth microdilution assay; method in brief: as §1
Bacillus cereus [35] = assay: Antibacterial activity against Bacillus cereus ATCC 11778 assessed as diameter of zone of inhibition at 250 ug/disc after 24 hrs by disc diffusion method; settings: ATCC 11778, 24 h, read-out: DIZ; method in brief: as §3
Pseudomonas aeruginosa [36] = assay: Antibacterial activity against GIM-1 expressing Pseudomonas aeruginosa isolate 197 after 18 to 24 hrs by two-fold broth microdilution assay; method in brief: as §1
Klebsiella pneumoniae [37] = assay: Antibacterial activity against Klebsiella pneumoniae FNSST 011 after 18 to 24 hrs by two-fold broth microdilution assay; method in brief: as §1
Pseudomonas aeruginosa [38] = assay: Ratio of cefotaxime MIC to compound MIC for Pseudomonas aeruginosa FNSST 982

For `O/N=C/c1n(Cc2ccccc2)cc[n+]1-c1ccc(F)cc1.[Br-]`, the MIC (Enterococcus faecalis [1]) was 6.25 µg/mL, the MIC (Clostridium perfringens [2]) was 25 µg/mL and the zone of inhibition at 250 µg/disc (Staphylococcus aureus [3]) was 19.9 mm. The Ratio (Klebsiella pneumoniae [4]) was 2.5, the MIC (Enterobacter cloacae [5]) was 6.25 µg/mL and the zone of inhibition at 250 µg/disc (Aeromonas hydrophila [6]) was 16.5 mm. It also gave an MIC (Klebsiella pneumoniae [7]) of 12.5 µg/mL, an MIC (Escherichia coli [8]) of 1.56 µg/mL and a zone of inhibition at 250 µg/disc (Talaromyces funiculosus) of 17.9 mm. It also gave an MIC (Enterobacter cloacae [9]) of 6.25 µg/mL, a zone of inhibition at 250 µg/disc (Pseudomonas aeruginosa [10]) of 15.9 mm and a zone of inhibition at 250 µg/disc (Klebsiella pneumoniae [11]) of 14.7 mm. For the same molecule, the MIC (Escherichia coli [12]) was 3.12 µg/mL, the zone of inhibition at 250 µg/disc (Clostridium perfringens [13]) was 11.4 mm and the MIC (Aeromonas hydrophila [14]) was 12.5 µg/mL. The MIC (Aeromonas caviae [15]) was 12.5 µg/mL, the MIC (Staphylococcus aureus [16]) was 6.25 µg/mL and the MIC (Enterobacter cloacae [17]) was 6.25 µg/mL. It also gave a Ratio (Acinetobacter baumannii [18]) of 20, a Ratio (Acinetobacter baumannii [19]) of 20 and a zone of inhibition at 250 µg/disc (Escherichia coli [20]) of 15.3 mm. It also gave a zone of inhibition at 250 µg/disc (Aspergillus fumigatus) of 19.4 mm, a Ratio (Pseudomonas aeruginosa [21]) of 2.5 and a Ratio (Escherichia coli [22]) of 2.5. For the same molecule, the MIC (Kluyvera intermedia) was 6.25 µg/mL, the Ratio (Pseudomonas aeruginosa [23]) was 20 and the MIC (Escherichia coli [24]) was 12.5 µg/mL. It also gave an MIC (Acinetobacter baumannii [25]) of 0.78 µg/mL, an MIC (Escherichia coli [26]) of 6.25 µg/mL and a Ratio (Aeromonas hydrophila [27]) of 2.5. It also gave an MIC (Aeromonas hydrophila [28]) of 12.5 µg/mL, an MIC (Bacillus cereus [29]) of 6.25 µg/mL and an MIC (Aeromonas caviae [30]) of 12.5 µg/mL. The zone of inhibition at 250 µg/disc (Enterococcus faecalis [31]) was 19.6 mm, the zone of inhibition at 250 µg/disc (Candida albicans) was 21.9 mm and the Ratio (Pseudomonas aeruginosa [32]) was 20. The MIC (Pseudomonas aeruginosa [33]) was 25 µg/mL, the MIC [34] was 12.5 µg/mL and the zone of inhibition at 250 µg/disc (Bacillus cereus [35]) was 18.3 mm. The MIC (Pseudomonas aeruginosa [36]) was 0.39 µg/mL and the MIC (Klebsiella pneumoniae [37]) was 1.56 µg/mL.

For `Cc1ccc(-[n+]2ccn(Cc3ccccc3)c2/C=N/O)cc1.[Br-]`, the MIC (Enterococcus faecalis [1]) was 25 µg/mL, the MIC (Clostridium perfringens [2]) was 25 µg/mL and the zone of inhibition at 250 µg/disc (Staphylococcus aureus [3]) was 18.4 mm. It also gave a zone of inhibition at 250 µg/disc (Aeromonas hydrophila [6]) of 16.6 mm, a zone of inhibition at 250 µg/disc (Talaromyces funiculosus) of 18.4 mm and a zone of inhibition at 250 µg/disc (Pseudomonas aeruginosa [10]) of 20.6 mm. It also gave a zone of inhibition at 250 µg/disc (Klebsiella pneumoniae [11]) of 16.3 mm, a zone of inhibition at 250 µg/disc (Clostridium perfringens [13]) of 20.7 mm and an MIC (Staphylococcus aureus [16]) of 6.25 µg/mL. The zone of inhibition at 250 µg/disc (Escherichia coli [20]) was 17.7 mm, the zone of inhibition at 250 µg/disc (Aspergillus fumigatus) was 20.3 mm and the Ratio (Pseudomonas aeruginosa [21]) was 450. It also gave a Ratio (Escherichia coli [22]) of 2.5, an MIC (Escherichia coli [24]) of 3.12 µg/mL and an MIC (Aeromonas hydrophila [28]) of 12.5 µg/mL. The MIC (Bacillus cereus [29]) was 12.5 µg/mL, the zone of inhibition at 250 µg/disc (Enterococcus faecalis [31]) was 14.5 mm and the zone of inhibition at 250 µg/disc (Candida albicans) was 20.8 mm. The MIC (Pseudomonas aeruginosa [33]) was 0.14 µg/mL, the Ratio (Pseudomonas aeruginosa [38]) was 115 and the zone of inhibition at 250 µg/disc (Bacillus cereus [35]) was 12.2 mm. The MIC (Klebsiella pneumoniae [37]) was 12.5 µg/mL.
